Compound activity (PubChem BioAssay)
Compounds with a hit are over-represented: about 7.6% of the library has one in this group of screens.
D1 allo mod: D1 CRE-luciferase signal change, two-sided – cell-based, HEK293 D1, dopamine EC30, D1 allosteric modulator project, primary screen; D(1A) dopamine receptor (Homo sapiens), P21728; dopamine EC30 potentiation; actives deviate in either direction; B-score at 10 µM; 58,000 tested, 5.9% active; AID 641, 2007;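 active = luminescence count or its row- and column-corrected plate score outside the 99.7% band of the plate's sample wells, on either side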
HEK293 NFkB inh: inhibitors of PMA/ionomycin-induced NF-kB reporter, primary screen, antigen receptor NF-kB inhibitor project, cell-based, HEK-293 luciferase reporter, luminescence; HEK-293 NF-kB luciferase reporter; inhibition, % at 3 µM; 62,000 tested, 0.21% active;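 active = inhibition above the mean of all tested compounds plus 3 SD, cut at about 40% in these data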;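 also: 0% = stimulated DMSO wells and 100% = 10 µM reference inhibitor 5653914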
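System: NF-kB luciferase reporter HEK-293 cells | Replication: Single test | Control set: DMSO vs reference inhibitor | Evaluation: % inhibition | Schedule: 1 h pretreatment, 16 h stimulation, 37 °C | Probe or stimulus: PMA with ionomycin | Compound dosing: One dose, 3 µM | Detection: Luciferase luminescence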
M1 antagonist: antagonists of rat M1 muscarinic receptor; B-score at 10 µM; Muscarinic acetylcholine receptor M1 (Rattus norvegicus), P08482; 64,000 tested, 3.4% active; CHO-M1 cells, Fluo-4 calcium, ACh EC80 antagonist mode; active compounds read low;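 active = calcium fluorescence response, raw or row-and-column corrected B-score, differing from the plate sample mean either way at a set confidence level, mostly lower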
hDAT+cocaine: changed hDAT dopamine uptake under cocaine IC80, either direction, primary screen, cocaine antagonist project, cell-based, LLC-PK1 hDAT, [14C]-dopamine uptake, MLSMR | LLC-PK1 hDAT cells, [14C]-dopamine uptake with cocaine IC80; actives deviate in either direction | 110,000 tested, 1.3% active | B-score at 10 µM;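 active = Z score or B-score, a plate-position-corrected score, falls beyond the plate's 99.7% confidence bounds, in either direction; inactive = both scores lie inside the 99.7% bounds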;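 also: scored against the spread of the other compound wells on the same plate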
Target sequence (Q01959 whole entry, looked up): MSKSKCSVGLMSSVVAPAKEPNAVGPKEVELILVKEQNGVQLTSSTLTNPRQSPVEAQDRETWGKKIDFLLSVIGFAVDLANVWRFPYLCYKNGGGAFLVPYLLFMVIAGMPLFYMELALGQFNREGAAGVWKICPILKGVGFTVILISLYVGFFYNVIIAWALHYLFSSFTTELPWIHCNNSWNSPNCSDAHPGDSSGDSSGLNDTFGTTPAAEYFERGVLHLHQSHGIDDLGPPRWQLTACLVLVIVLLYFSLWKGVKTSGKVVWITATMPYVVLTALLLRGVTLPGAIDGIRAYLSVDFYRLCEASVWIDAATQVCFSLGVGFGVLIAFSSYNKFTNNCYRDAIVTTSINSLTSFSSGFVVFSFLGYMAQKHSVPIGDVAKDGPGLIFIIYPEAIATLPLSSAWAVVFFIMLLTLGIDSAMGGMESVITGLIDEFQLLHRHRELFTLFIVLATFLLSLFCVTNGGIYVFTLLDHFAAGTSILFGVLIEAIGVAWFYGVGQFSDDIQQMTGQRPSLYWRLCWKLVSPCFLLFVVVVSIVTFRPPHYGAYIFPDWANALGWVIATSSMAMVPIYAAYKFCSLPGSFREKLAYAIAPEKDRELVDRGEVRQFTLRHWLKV
M1 ag: M1 muscarinic receptor agonists, primary screen, CHO-M1 cells, Fluo-4 calcium, agonist mode; Fluo-4 calcium fluorescence; active compounds read high; B-score at 10 µM; 64,000 tested, 3% active; AID 626, 2007;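 active = fluorescence rise, raw or as B-score row- and column-corrected plate score, outside the 99.7% band of its plate's samples, either direction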
Jurkat tox 60K: cytotoxicity toward Jurkat T cells, primary screen, cytotoxicity control, cell-based, Jurkat E6.1, 60K MLSMR library. Jurkat E6.1 viability, ATP luminescence, 48 h. 56,000 tested, 1.2% active. inhibition, % at 4 µM;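 active = inhibition above the mean inhibition of all tested compounds plus 3 SD, cut at about 28% in these data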
* hit, by the source's call; / = no result given.

SMILES | D1 allo mod | HEK293 NFkB inh | M1 antagonist | hDAT+cocaine | M1 ag | Jurkat tox 60K
CCc1ccc(S(=O)(=O)Nc2c(C)nn(C)c2C)cc1 | / | / | / | 0.52 | / | /
Cc1cc2c(s1)c1cnn(CC(=O)NCCc3ccccc3)c(=O)c1n2C | 0.47 | 16 | 3.1* | 1.2 | 0.0053 | /
O=S(=O)(c1ccccc1)c1nc(-c2cccs2)oc1NCCCn1ccnc1 | 1.3 | 12 | -0.0015 | 2.5* | 0.77 | 16
Cc1nnc(SC(=O)N2c3ccccc3Sc3ccccc32)s1 | -3.3* | 28 | -1.6 | -0.042 | -0.78 | 17
C=CCn1cc(C(=O)OC)c(=O)c2cc(S(=O)(=O)N(CC)CC)ccc21 | / | / | / | 0.089 | / | /
CC1=CC(C)(C)Nc2ccc(OC(=O)C(C)N3C(=O)c4ccccc4C3=O)cc21 (stereo not drawn) | / | / | / | -0.029 | / | /
CCOC(=O)c1oc2ccc3c(c2c1C)C(=O)CC1(CCN(C(=O)OCC)CC1)O3 | / | 17 | -0.55 | 0.37 | 2.3 | 2
COc1ccc(C(=O)Nc2ccc3c(c2)nc2n3CCSC2)cc1 | 0.069 | 2 | -0.14 | 1.2 | -0.3 | 9
CC1=CC(C)(C)N(S(=O)(=O)c2ccc(C)cc2)c2cc(C)ccc21 | / | / | / | -2* | / | /
CSC1=NCCN1C(=O)Cc1ccc(Cl)cc1 | 3 | 1 | 0.97 | 0.62 | -0.096 | -4
COc1ccc(-c2cc(C(F)(F)F)nc(S(C)(=O)=O)n2)cc1 | / | / | / | -0.74 | / | /
Cc1cccc(N(C(=O)CNC(=O)c2ccco2)C(C(=O)NC2CCCC2)c2cccnc2)c1 (stereo not drawn) | / | 12 | 0.17 | -0.52 | -0.57 | 0
CC(=O)N(C)C1=C(N2CCOCC2)C(=O)c2ccccc2C1=O | / | / | / | -4.3* | / | /
CC(C)C(=O)Nc1ccc(-c2nc3cccnc3o2)cc1 | -3.2* | -28 | -2.3 | -0.68 | 1.2 | 1
CCOC(=O)C1CCN(CC(=O)Nc2c(C(=O)OC)[nH]c3ccc(Cl)cc23)CC1 | 0.23 | 16 | -0.2 | 0.72 | 0.37 | 44*
Cc1ccc(Cn2nnnc2CN2CCC(NC(=O)c3ccccc3F)CC2)cc1 | / | / | / | 0.36 | / | /
COc1ccc(N2CCN(C(=O)NC34CC5CC(CC(C5)C3)C4)CC2)cc1 | / | / | / | -7.6* | / | /
CC1CC(C)CN(c2ccc(C(=O)OCC(=O)NC3CCCc4ccccc43)cc2[N+](=O)[O-])C1 (stereo not drawn) | / | / | / | -0.87 | / | /
COc1ccc(C(=O)/C=C/Nc2cc(C)on2)cc1 | -0.29 | / | -0.38 | 0.51 | 0.14 | /
COc1cc(OC)cc(C(=O)Nc2ccccc2C(=O)N2CCCC2)c1 | / | / | / | 0.31 | / | /
COC(=O)C[C@H]1c2cc(F)ccc2S(=O)(=O)N1c1ccc(N(C)C)cc1 | / | / | / | -0.26 | / | /
Cc1cc(C)n(-c2nc3ccccc3c(=O)n2OCC(=O)OCc2ccccc2)n1 | 0.0082 | 4 | 0.32 | / | 0.092 | 56*
CCOC(=O)C1CCN(CC(=O)Nc2c(C(=O)OC)[nH]c3ccccc23)CC1 | -0.66 | 1 | -0.64 | -8.2* | -0.16 | 10
Cc1cccc2cc(CN(Cc3ccco3)C(c3nnnn3CCc3ccccc3)C(C)C)c(=O)[nH]c12 (stereo not drawn) | 0.65 | 20 | 0.046 | 1.5 | -0.73 | 3
Clc1ccc(Cn2ncc3c(N4CCCCC4)ncnc32)c(Cl)c1 | -0.38 | 0 | -0.53 | -0.44 | -0.58 | 0
SMILES | D1 allo mod | HEK293 NFkB inh | M1 antagonist | hDAT+cocaine | M1 ag | Jurkat tox 60K
COCc1cc(=O)[nH]c2cc(NC(=O)C(C)(C)CCl)c(C)cc12 | / | / | / | -7.8* | / | /
CCCCCCCCC[n+]1cccc2c3ccccc3ccc21 | / | / | / | 3.2* | / | /
Cn1c(=O)[nH]c(=O)c2c1nc(Sc1nc3ccccc3s1)n2Cc1ccccc1 | 4* | 9 | -0.059 | 1.2 | -0.77 | 9
Cc1oc2ccc(O)c(CN3CCOCC3)c2c1C(C)O (stereo not drawn) | / | / | / | 0.012 | / | /
CCOC(=O)c1c(-c2ccccc2)oc2ccc(O)c(CN3CCOCC3)c12 | 0.48 | 1 | -0.062 | 0.52 | 0.012 | -2
CCOc1cc(C(=O)Nc2cnccn2)cc(OCC)c1OCC | 0.84 | 0 | -0.47 | 0.27 | 0.92 | 51*
O=C(O)CC1S/C(=N/N=C/c2ccc(-c3ccccc3[N+](=O)[O-])o2)NC1=O (stereo not drawn) | / | / | / | -0.49 | / | /
CCn1c(=O)c(C(=O)Nc2nc3ccccc3[nH]2)c(O)c2ccccc21 | -0.65 | 21 | 0.02 | -0.12 | -0.18 | 29*
COc1ccc(C(=O)c2ccc(OC)c(N)c2)cc1N | 0.46 | 20 | 0.93 | 1.1 | 0.0077 | 62*
O=C(Nc1cccc(O)c1)N1CCOCC1 | / | / | / | 0.37 | / | /
O=C(Cc1ccc(-n2cccc2)cc1)NCc1cccs1 | 0.31 | 37 | 0.71 | -0.37 | -1.2 | 71*
COc1ccc(CCNC(=O)c2nnn(-c3cccc(C)c3)c2N)cc1OC | / | / | / | 1.5 | / | /
CSc1nsc(/C=C/Nc2ccc(Cl)cc2)c1C#N | / | / | / | 2.6* | / | /
O=C(Nn1cnnc1)c1ccc(F)c(S(=O)(=O)N2CCCCC2)c1 | 0.22 | 19 | 0.13 | -0.28 | 0.35 | -6
CCN(CC)CCN1C(=O)c2ccccc2NC1c1ccccc1F (stereo not drawn) | / | / | / | -0.64 | / | /
Cc1cccc(NC(=O)c2ccc(C3SCC(=O)N3CCc3ccccc3)cc2)c1C (stereo not drawn) | / | / | / | 2.7* | / | /
Cc1cc(NC(=O)CS(=O)(=O)c2cn(Cc3cccc(F)c3)c3ccccc23)no1 | 0.73 | 23 | 3.6* | / | 1.7 | /
COc1ccc(NC(=O)c2ccc3snnc3c2)cc1 | / | / | / | -2.9* | / | /
O=C(/C=C\Nc1ccccn1)c1ccc(Cl)cc1 | -6* | -35 | -0.0069 | 0.11 | 0.12 | 0
CCOc1ccc(N(CC(=O)Nc2ccc(C)c(C)c2)S(=O)(=O)c2c(C)noc2C)cc1 | 0.2 | 20 | 0.098 | 0.015 | -0.49 | 16
Cc1cccc(OCC(=O)Nc2cc(C)ccc2O)c1 | / | 15 | 0.002 | -1.1 | 0.12 | 55*
CC1=CC(C)(C)Nc2ccc(OC(=O)CN3C(=O)CCC3=O)cc21 | -0.19 | 40* | -0.24 | -0.6 | 0.15 | -3
Cc1c(Br)c([N+](=O)[O-])nn1C(C)C(=O)N1CCCc2ccccc21 (stereo not drawn) | / | / | / | -8.2* | / | /
CC1CCCN(Cc2nc3c(c(=O)n(C)c(=O)n3C)n2CCc2ccccc2)C1 (stereo not drawn) | -0.37 | 6 | 0.5 | -0.009 | 2.3* | 7
COCP(=O)(c1ccccc1)c1ccccc1 | / | / | / | 1.5* | / | /
COc1cc2c(C#N)c(N3CCN(C)CC3)nc(N)c2c(N)n1 | / | / | / | -0.096 | / | /
Cn1cnnc1SCC(=O)N1c2ccccc2-c2c(ssc2=S)C1(C)C | 0.37 | 18 | -1.9* | / | 0.14 | 5
COc1cc(OC)c(OC)cc1CN1CCN(c2ccccc2OC)CC1 | -3.7* | 0 | -0.7 | -1.4 | -0.034 | 7
